Results: ChEMBL document CHEMBL3632558, “Synthesis, antimycobacterial and antibacterial activity of l-[(1R,2S)-2-fluorocyclopropyl]naphthyridone derivatives containing an oxime-functionalized pyrrolidine moiety” (2015)
In brackets after ≈: the same amount, converted by molar mass.

Key:
Assay type in all cases: functional
Streptococcus pneumoniae = test: Antibacterial activity against Streptococcus pneumoniae ATCC 19615 after 18 to 24 hrs
Summary of the method: (§1)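 MIC by standard NCCLS reference procedure (M100-S11); lowest concentration of compound inhibiting visible bacterial growth after incubation at 35 °C for 18–24 h, read as complete inhibition of growth. Ciprofloxacin, levofloxacin and moxifloxacin run alongside as reference agents.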

Enterococcus faecium [1] = test: Antibacterial activity against Enterococcus faecium 14-6 after 18 to 24 hrs; summary of the method: as §1
Escherichia coli [2] = test: Antibacterial activity against Escherichia coli ATCC 25922 after 18 to 24 hrs; summary of the method: as §1
Enterococcus faecium [3] = test: Antibacterial activity against Enterococcus faecium 14-5 after 18 to 24 hrs; summary of the method: as §1
Enterococcus faecium [4] = test: Antibacterial activity against Enterococcus faecium 14-1 after 18 to 24 hrs; summary of the method: as §1
Klebsiella pneumoniae [5] = test: Antibacterial activity against Klebsiella pneumoniae 14-2 after 18 to 24 hrs; summary of the method: as §1
Enterococcus faecalis [6] = test: Antibacterial activity against Enterococcus faecalis 14-2 after 18 to 24 hrs; summary of the method: as §1
[7] = test system: Staphylococcus epidermidis; test: Antibacterial activity against methicillin-resistant Staphylococcus epidermidis 14-37 after 18 to 24 hrs
[8] = test system: Staphylococcus epidermidis; test: Antibacterial activity against methicillin-resistant Staphylococcus epidermidis 14-21 after 18 to 24 hrs
Klebsiella pneumoniae [9] = test: Antibacterial activity against Klebsiella pneumoniae 14-4 after 18 to 24 hrs; summary of the method: as §1
Klebsiella pneumoniae [10] = test: Antibacterial activity against ESBL-positive Klebsiella pneumoniae 14-17 after 18 to 24 hrs; summary of the method: as §1
Klebsiella pneumoniae [11] = test: Antibacterial activity against Klebsiella pneumoniae 14-1 after 18 to 24 hrs; summary of the method: as §1
Klebsiella pneumoniae [12] = test: Antibacterial activity against ESBL-positive Klebsiella pneumoniae 14-18 after 18 to 24 hrs; summary of the method: as §1
Klebsiella pneumoniae [13] = test: Antibacterial activity against ESBL-positive Klebsiella pneumoniae 14-19 after 18 to 24 hrs; summary of the method: as §1
Klebsiella pneumoniae [14] = test: Antibacterial activity against Klebsiella pneumoniae 14-3 after 18 to 24 hrs; summary of the method: as §1
Staphylococcus aureus [15] = test: Antibacterial activity against methicillin-resistant Staphylococcus aureus 14-4 after 18 to 24 hrs
[16] = test system: Staphylococcus epidermidis; test: Antibacterial activity against methicillin-resistant Staphylococcus epidermidis 14-39 after 18 to 24 hrs
Staphylococcus aureus [17] = test: Antibacterial activity against methicillin-sensitive Staphylococcus aureus 14-4 after 18 to 24 hrs; summary of the method: as §1
Staphylococcus aureus [18] = test: Antibacterial activity against methicillin-sensitive Staphylococcus aureus 14-2 after 18 to 24 hrs; summary of the method: as §1
[19] = test system: Staphylococcus epidermidis; test: Antibacterial activity against methicillin-resistant Staphylococcus epidermidis 14-22 after 18 to 24 hrs
Enterococcus faecalis [20] = test: Antibacterial activity against Enterococcus faecalis 14-1 after 18 to 24 hrs; summary of the method: as §1
[21] = test system: Staphylococcus epidermidis; test: Antibacterial activity against methicillin-sensitive Staphylococcus epidermidis 14-2 after 18 to 24 hrs; summary of the method: as §1
[22] = test system: Mycobacterium tuberculosis; test: Antimycobacterial activity against Mycobacterium tuberculosis H37Rv ATCC 27294 by alamar blue assay
Summary of the method: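 Microplate Alamar Blue Assay; MIC is the lowest concentration giving ≥90% reduction in fluorescence relative to the mean of replicate bacterium-only controls. MDR strain 6133 is resistant to isoniazid and rifampicin.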

Pseudomonas aeruginosa [23] = test: Antibacterial activity against Pseudomonas aeruginosa 14-9 after 18 to 24 hrs; summary of the method: as §1
Staphylococcus aureus [24] = test: Antibacterial activity against Staphylococcus aureus CMCC 26003 after 18 to 24 hrs; summary of the method: as §1
Staphylococcus aureus [25] = test: Antibacterial activity against methicillin-resistant Staphylococcus aureus 14-5 after 18 to 24 hrs
Pseudomonas aeruginosa [26] = test: Antibacterial activity against Pseudomonas aeruginosa ATCC 27853 after 18 to 24 hrs; summary of the method: as §1
Pseudomonas aeruginosa [27] = test: Antibacterial activity against Pseudomonas aeruginosa 14-15 after 18 to 24 hrs; summary of the method: as §1
Pseudomonas aeruginosa [28] = test: Antibacterial activity against Pseudomonas aeruginosa 14-16 after 18 to 24 hrs; summary of the method: as §1
Pseudomonas aeruginosa [29] = test: Antibacterial activity against Pseudomonas aeruginosa 14-14 after 18 to 24 hrs; summary of the method: as §1
Staphylococcus aureus [30] = test: Antibacterial activity against methicillin-sensitive Staphylococcus aureus 14-3 after 18 to 24 hrs; summary of the method: as §1
Staphylococcus aureus [31] = test: Antibacterial activity against methicillin-sensitive Staphylococcus aureus 14-1 after 18 to 24 hrs; summary of the method: as §1
Pseudomonas aeruginosa [32] = test: Antibacterial activity against Pseudomonas aeruginosa 14-19 after 18 to 24 hrs; summary of the method: as §1
Escherichia coli [33] = test: Antibacterial activity against Escherichia coli 14-1 after 18 to 24 hrs; summary of the method: as §1
Escherichia coli [34] = test: Antibacterial activity against ESBL-positive Escherichia coli 14-2 after 18 to 24 hrs; summary of the method: as §1
Escherichia coli [35] = test: Antibacterial activity against ESBL-positive Escherichia coli 14-1 after 18 to 24 hrs; summary of the method: as §1
Escherichia coli [36] = test: Antibacterial activity against Escherichia coli 14-2 after 18 to 24 hrs; summary of the method: as §1
Enterococcus faecium [37] = test: Antibacterial activity against Enterococcus faecium 14-2 after 18 to 24 hrs; summary of the method: as §1

SMILES | MIC (Streptococcus pneumoniae) [µg/mL] | MIC (Enterococcus faecium [1]) [µg/mL] | MIC (Enterococcus faecium [3]) [µg/mL] | MIC (Enterococcus faecium [4]) [µg/mL] | MIC (Klebsiella pneumoniae [5]) [µg/mL] | MIC (Enterococcus faecalis [6]) [µg/mL] | MIC [7] [µg/mL] | MIC [8] [µg/mL] | MIC (Klebsiella pneumoniae [9]) [µg/mL] | MIC (Klebsiella pneumoniae [10]) [µg/mL] | MIC (Klebsiella pneumoniae [11]) [µg/mL] | MIC (Klebsiella pneumoniae [13]) [µg/mL] | MIC (Klebsiella pneumoniae [14]) [µg/mL] | MIC (Staphylococcus aureus [15]) [µg/mL] | MIC [16] [µg/mL] | MIC (Staphylococcus aureus [17]) [µg/mL] | MIC (Staphylococcus aureus [18]) [µg/mL] | MIC [19] [µg/mL] | MIC (Enterococcus faecalis [20]) [µg/mL] | MIC [21] [µg/mL] | other results
O=C(O)c1cn(C2CC2)c2cc(N3CCNCC3)c(F)cc2c1=O [CIPROFLOXACIN] | 2 (≈ 6.04 µM) | > 128 | 128 (≈ 386 µM) | 64 (≈ 193 µM) | 16 (≈ 48.3 µM) | 1 (≈ 3.02 µM) | 128 (≈ 386 µM) | 64 (≈ 193 µM) | 32 (≈ 96.6 µM) | 4 (≈ 12.1 µM) | 32 (≈ 96.6 µM) | 64 (≈ 193 µM) | 128 (≈ 386 µM) | > 128 | 128 (≈ 386 µM) | 0.5 (≈ 1.51 µM) | 0.25 (≈ 0.754 µM) | 128 (≈ 386 µM) | 128 (≈ 386 µM) | > 128 | MIC (Escherichia coli [2]): < 0.008 µg/mL; MIC (Klebsiella pneumoniae [12]): 0.25 µg/mL (≈ 0.754 µM)
NNC(=O)c1ccncc1 [ISONIAZID] |  |  |  |  |  |  |  |  |  |  |  |  |  |  |  |  |  |  |  |  | MIC90 [22]: 0.049 µg/mL (≈ 0.357 µM)
NCC1CN(c2nc3c(cc2F)c(=O)c(C(=O)O)cn3[C@@H]2C[C@@H]2F)C/C1=N\OCc1ccccc1 (stereo partly drawn) |  |  |  |  |  |  |  |  |  |  |  |  |  |  |  |  |  |  |  |  | MIC90 [22]: 0.5 µg/mL (≈ 1.03 µM)
COc1c(N2C[C@@H]3CCCN[C@@H]3C2)c(F)cc2c(=O)c(C(=O)O)cn(C3CC3)c12 [MOXIFLOXACIN] | 0.015 (≈ 0.0374 µM) | 8 (≈ 19.9 µM) | 8 (≈ 19.9 µM) | 8 (≈ 19.9 µM) | 16 (≈ 39.9 µM) | 0.5 (≈ 1.25 µM) | 8 (≈ 19.9 µM) | 32 (≈ 79.7 µM) | 16 (≈ 39.9 µM) | 8 (≈ 19.9 µM) | 8 (≈ 19.9 µM) | 64 (≈ 159 µM) | 32 (≈ 79.7 µM) | 16 (≈ 39.9 µM) | 8 (≈ 19.9 µM) | < 0.008 | 0.06 (≈ 0.149 µM) | 8 (≈ 19.9 µM) | 32 (≈ 79.7 µM) | 32 (≈ 79.7 µM) | MIC (Pseudomonas aeruginosa [23]): 4 µg/mL (≈ 9.96 µM); MIC (Staphylococcus aureus [24]): 0.06 µg/mL (≈ 0.149 µM); MIC (Staphylococcus aureus [25]): 8 µg/mL (≈ 19.9 µM); MIC (Pseudomonas aeruginosa [26]): 2 µg/mL (≈ 4.98 µM); MIC (Pseudomonas aeruginosa [27]): 16 µg/mL (≈ 39.9 µM); MIC (Klebsiella pneumoniae [12]): 1 µg/mL (≈ 2.49 µM); MIC (Pseudomonas aeruginosa [28]): 8 µg/mL (≈ 19.9 µM); MIC (Pseudomonas aeruginosa [29]): 16 µg/mL (≈ 39.9 µM); MIC (Staphylococcus aureus [30]): < 0.008 µg/mL; MIC (Staphylococcus aureus [31]): 4 µg/mL (≈ 9.96 µM); MIC (Pseudomonas aeruginosa [32]): 1 µg/mL (≈ 2.49 µM)
C[C@H]1COc2c(N3CCN(C)CC3)c(F)cc3c(=O)c(C(=O)O)cn1c23.C[C@H]1COc2c(N3CCN(C)CC3)c(F)cc3c(=O)c(C(=O)O)cn1c23.O [LEVOFLOXACIN] |  | 64 | 64 | 16 | 8 | 1 | 64 | 64 | 8 | 4 | 16 | 64 | 16 | 64 | 64 | 0.5 | 0.25 | 32 | 128 | 128 | MIC (Staphylococcus aureus [24]): 0.125 µg/mL; MIC (Escherichia coli [33]): 4 µg/mL; MIC (Escherichia coli [34]): 8 µg/mL; MIC (Staphylococcus aureus [25]): 8 µg/mL; MIC (Escherichia coli [35]): 2 µg/mL; MIC (Staphylococcus aureus [30]): 0.125 µg/mL; MIC (Escherichia coli [36]): 4 µg/mL; MIC (Enterococcus faecium [37]): 32 µg/mL; MIC (Staphylococcus aureus [31]): 8 µg/mL
